From ChEMBL document CHEMBL4304756, “Second-Generation Tryptamine Derivatives Potently Sensitize Colistin Resistant Bacteria to Colistin” (ACS Med Chem Lett, 2019)
Active and inactive are the calls of the source. The rule behind the calls is not given here.

Assays:
[1] = test system: Klebsiella pneumoniae; experiment: Potentiation of colistin-induced antibacterial activity against Klebsiella pneumoniae 2210291 assessed as colistin MIC at 50 uM incubated for 16 hrs by broth microdilution method (reference value: 1 ug/ml); type: functional; details: Klebsiella pneumoniae, 2210291, 16 h
[2] = test system: Escherichia coli; experiment: Potentiation of colistin-induced antibacterial activity against Escherichia coli YD626 assessed as colistin MIC at 50 uM incubated for 16 hrs by broth microdilution method (reference value: 1 ug/ml); type: functional; details: YD626, 16 h
[3] = test system: Klebsiella pneumoniae; experiment: Potentiation of colistin-induced antibacterial activity against Klebsiella pneumoniae 2210291 harbouring mcr-1 gene assessed as colistin MIC at 50 uM incubated for 16 hrs by broth microdilution method (reference value: 16 ug/ml); type: functional; details: Klebsiella pneumoniae, 2210291, 16 h
[4] = test system: Escherichia coli; experiment: Potentiation of colistin-induced antibacterial activity against Escherichia coli YD626 harbouring mcr-1 gene assessed as colistin MIC at 50 uM incubated for 16 hrs by broth microdilution method (reference value: 8 ug/ml); type: functional; details: YD626, 16 h
[5] = test system: Acinetobacter baumannii; experiment: Potentiation of colistin-induced antibacterial activity against Acinetobacter baumannii 17978 harbouring mcr-1 gene assessed as colistin MIC at 50 uM incubated for 16 hrs by broth microdilution method (reference value: 16 ug/ml); type: functional; details: Acinetobacter baumannii, 17978, 16 h
[6] = test system: Acinetobacter baumannii; experiment: Potentiation of colistin-induced antibacterial activity against Acinetobacter baumannii 17978 assessed as colistin MIC at 50 uM incubated for 16 hrs by broth microdilution method (reference value: 2 ug/ml); type: functional; details: Acinetobacter baumannii, 17978, 16 h
[7] = Cytotoxicity against mouse 4T1 cells assessed as reduction in cell viability incubated for 18 hrs by MTT assay; type: cell-based
How it was run: (§1)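 4T1 mouse mammary tumor cells exposed to compound for 18 h, alone or together with colistin at 1 μg/mL. Medium then aspirated and replaced with 0.5 mg/mL MTT in culture medium for colorimetric viability read-out. CT50 taken as the concentration giving 50% cell viability.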

[8] = Cytotoxicity against mouse 4T1 cells assessed as reduction in cell viability in presence of 1 ug/ml colistin incubated for 18 hrs by MTT assay; type: cell-based; how it was run: as §1
[9] = test system: Klebsiella pneumoniae; experiment: Potentiation of colistin-induced antibacterial activity against Klebsiella pneumoniae 2210291 harbouring mcr-1 gene assessed as reduction in colistin MIC at 15 uM incubated for 16 hrs by broth microdilution method; type: functional, organism-based
How it was run: (§2)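 For the dose-response, colistin MIC was measured against mcr-1 plasmid-bearing E. coli, K. pneumoniae and A. baumannii while the adjuvant concentration was lowered stepwise (30, 15 μM, down to 5 μM). The aim was to find where the MIC rose above the 2 μg/mL CLSI susceptibility breakpoint.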

[10] = test system: Escherichia coli; experiment: Potentiation of colistin-induced antibacterial activity against Escherichia coli YD626 harbouring mcr-1 gene assessed as reduction in colistin MIC at 15 uM incubated for 16 hrs by broth microdilution method; type: functional, organism-based; how it was run: as §2
[11] = test system: Acinetobacter baumannii; experiment: Potentiation of colistin-induced antibacterial activity against Acinetobacter baumannii 17978 harbouring mcr-1 gene assessed as reduction in colistin MIC at 15 uM incubated for 16 hrs by broth microdilution method; type: functional, organism-based; how it was run: as §2

| Compound | MIC [1] [mg/L] | MIC [2] [mg/L] | MIC [3] [mg/L] | MIC [4] [mg/L] | MIC [5] [mg/L] | MIC [6] [mg/L] | CC50 at 18 h [7] [µM] | CC50 at 18 h [8] [µM] | Activity [9] | Activity [10] | Activity [11] |
| --- | --- | --- | --- | --- | --- | --- | --- | --- | --- | --- | --- |
| O=C(Nc1cc(Br)cc(Br)c1)Nc1ccc2cc[nH]c2c1 | 1 | 1 | 16 | 8 | 16 | 2 | – | – | – | – | – |
| CCCCc1ccc(NC(=O)Nc2ccc3[nH]ccc3c2)cc1 | 0.5 | 0.5 | 16 | 8 | 16 | 1 | – | – | – | – | – |
| O=C(NCc1c[nH]c2ccccc12)Nc1cc(C(F)(F)F)cc(C(F)(F)F)c1 | 0.125 | 0.0313 | 1 | 1 | 1 | 0.125 | – | – | – | – | – |
| O=C(NCCc1c[nH]c2ccc(Br)cc12)Nc1cc(Br)cc(Br)c1 | 0.5 | 0.25 | 2 | 2 | 2 | 0.5 | – | – | – | – | – |
| O=C(NCc1c[nH]c2ccccc12)Nc1cc(Cl)c(Br)c(Cl)c1 | 0.5 | 0.25 | 8 | 8 | 8 | 1 | – | – | – | – | – |
| O=C(NCCc1c[nH]c2ccccc12)Nc1ccc(Cl)c(Cl)c1 | 0.25 | 0.125 | 0.5 | 1 | 0.5 | 0.5 | 117 | 105 | – | – | – |
| CCCCc1ccc(C(=O)NCCc2c[nH]c3ccccc23)cc1 | 0.125 | 0.0625 | 8 | 4 | 4 | 0.25 | – | – | – | – | – |
| O=C(Nc1ccc(Cl)c(Cl)c1)Nc1ccc2cc[nH]c2c1 | 1 | 1 | 16 | 8 | 16 | 2 | – | – | – | – | – |
| O=C(Nc1cc(Cl)c(Br)c(Cl)c1)Nc1ccc2[nH]ccc2c1 | 1 | 0.5 | 16 | 8 | 8 | 1 | – | – | – | – | – |
| O=C(NCCc1c[nH]c2ccccc12)c1ccc(Cl)c(Cl)c1 | 0.5 | 0.5 | 2 | 2 | 2 | 1 | – | – | – | – | – |
| O=C(NCc1c[nH]c2ccccc12)Nc1ccc(Cl)c(Cl)c1 | 0.5 | 0.5 | 16 | 4 | 16 | 2 | – | – | – | – | – |
| CCCCc1ccc(C(=O)NCCc2c[nH]c3ccc(Br)cc23)cc1 | 0.25 | 0.125 | 4 | 4 | 4 | 0.5 | – | – | – | – | – |
| O=C(NCCc1c[nH]c2ccccc12)Nc1cc(C(F)(F)F)cc(C(F)(F)F)c1 | 0.25 | 0.0313 | 1 | 1 | 0.5 | 0.125 | 60.5 | 61.8 | Active | Active | Active |
| O=C(NCCc1c[nH]c2ccc(Br)cc12)c1cc(Br)cc(Br)c1 | 0.5 | 0.5 | 4 | 4 | 4 | 1 | – | – | – | – | – |
| O=C(Nc1ccc(Cl)c(Cl)c1)Nc1ccc2[nH]ccc2c1 | 1 | 0.5 | 16 | 8 | 16 | 2 | – | – | – | – | – |
| O=C(NCCc1c[nH]c2ccccc12)c1cc(C(F)(F)F)cc(C(F)(F)F)c1 | 0.25 | 0.0625 | 16 | 4 | 8 | 0.25 | – | – | – | – | – |
| O=C(NCCc1c[nH]c2ccccc12)c1cc(Br)cc(Br)c1 | 0.5 | 0.25 | 4 | 4 | 4 | 1 | – | – | – | – | – |
| O=C(NCCc1c[nH]c2ccc(Br)cc12)Nc1cc(C(F)(F)F)cc(C(F)(F)F)c1 | 0.5 | 0.0313 | 2 | 4 | 2 | 0.25 | – | – | – | – | – |
| CCCCc1ccc(NC(=O)Nc2ccc3cc[nH]c3c2)cc1 | 1 | 0.5 | 16 | 8 | 8 | 2 | – | – | – | – | – |
| O=C(Nc1cc(Cl)c(Br)c(Cl)c1)Nc1ccc2cc[nH]c2c1 | 1 | 1 | 16 | 8 | 16 | 2 | – | – | – | – | – |
| O=C(NCc1c[nH]c2ccccc12)Nc1cc(Br)cc(Br)c1 | 0.5 | 0.25 | 16 | 4 | 8 | 1 | – | – | – | – | – |
| O=C(Nc1cc(C(F)(F)F)cc(C(F)(F)F)c1)Nc1ccc2cc[nH]c2c1 | 1 | 0.5 | 16 | 4 | 8 | 1 | – | – | – | – | – |
| O=C(NCCc1c[nH]c2ccc(Br)cc12)c1ccc(Cl)c(Cl)c1 | 0.5 | 0.25 | 1 | 2 | 1 | 0.5 | – | – | – | – | – |
| CCCCc1ccc(NC(=O)NCCc2c[nH]c3ccccc23)cc1 | 1 | 1 | 16 | 8 | 16 | 2 | – | – | – | – | – |
| CCCCc1ccc(NC(=O)NCc2c[nH]c3ccccc23)cc1 | 0.5 | 1 | 16 | 8 | 16 | 2 | – | – | – | – | – |
| CC(C)n1cc(-c2cccc(NC(=O)Nc3cc(Cl)c(Br)c(Cl)c3)c2)nc1N | – | – | – | – | – | – | 23.2 | 15.6 | – | – | – |
| O=C(NCCc1c[nH]c2ccc(Br)cc12)c1cc(C(F)(F)F)cc(C(F)(F)F)c1 | 0.25 | 0.0625 | 8 | 4 | 8 | 0.5 | – | – | – | – | – |
| O=C(Nc1cc(C(F)(F)F)cc(C(F)(F)F)c1)Nc1ccc2[nH]ccc2c1 | 0.5 | 0.5 | 8 | 4 | 8 | 1 | – | – | – | – | – |
| O=C(Nc1cc(Br)cc(Br)c1)Nc1ccc2[nH]ccc2c1 | 1 | 1 | 16 | 8 | 16 | 1 | – | – | – | – | – |
| O=C(NCCc1c[nH]c2ccccc12)Nc1cc(Cl)c(Br)c(Cl)c1 | 0.5 | 0.125 | 1 | 1 | 1 | 0.5 | – | – | Active | Active | Active |
